Consider 14 molecules from ChEMBL document CHEMBL1132206, “Design, synthesis, and in vitro activity of catamphiphilic reverters of multidrug resistance: discovery of a selective, highly efficacious chemosensitizer with potency in the nanomolar range” (J Med Chem, 1999).

Active and inactive are the calls of the source. The calls are words filed in the database; no cut-off is given here.

The species named for data set [1] is Cavia porcellus. As to the kind of experiment: Potency expressed as EC50 for the negative inotropic activity. The class given is functional.
The species named for data set [2] is Cavia porcellus. As to the kind of experiment: Decrease in developed tension of the left atrium of guinea pig expressed as the negative inotropy. The class given is functional, Cardiac atrium. Further details: concentration or dose not given beside the values. The method, boiled down:
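Isolated guinea pig left atrium, electrically driven at 1 Hz. Read-out is the fall in developed tension at 5 × 10^-5 M, given as percent change from control (n = 5-6).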

Data set [3] is filed under the species Cavia porcellus. Put plainly: Potency expressed as IC50 for the vasorelaxant activity. Format: functional.
Data set [4] is filed under the species Cavia porcellus. Put plainly: Potency expressed as EC30 for the negative chronotropic activity. The class given is functional.
The species named for data set [5] is Cavia porcellus. Put plainly: Percent inhibition of calcium-induced contraction on K+ depolarized guinea pig aortic strip. Further details: concentration or dose not given beside the values. Format: functional, Aorta.
The subject of data set [6] is K562. Put plainly: Potency that causes half maximal increase in nuclear concentration of pirarubicin; 'i' means Inactive. Format: functional, cell-based. Conditions: Homo sapiens. The gist of the method: (§1)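 Doxorubicin-resistant and sensitive K 562 cells in exponential growth were used in pH 7.25 HEPES buffer at 37 °C in quartz cuvettes. Pirarubicin uptake was followed as the fall in fluorescence at 590 nm (ex 480 nm). Steady-state nuclear pirarubicin was measured across a range of inhibitor concentrations. α = (CnRi − CnRo)/(CnS − CnRo); αmax is the maximal α, and [i]0.5 is the concentration giving α = 0.5 (mean ± SEM).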

For data set [7], the species on record is Cavia porcellus. As to the kind of experiment: Decrease in atrial rate of the right atrium of guinea pig expressed as the negative chronotropy. Further details: concentration or dose not given beside the values.
The species named for data set [8] is Cavia porcellus. As to the kind of experiment: Potency expressed as EC50 for the negative inotropic activity; 'i' means Inactive. The class given is functional.
Data set [9] has as its system K562. As to the kind of experiment: Percentage of the dead cells of K-562 cells was determined for the compound. The class given is ADME, cell-based. Conditions: human. The gist of the method:
(§2)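 Doxorubicin-resistant K 562 cells were exposed to compound at 1 µM, and viability was scored by trypan blue exclusion. Dead cells above 20% counted as toxic.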

For data set [10], the system named is K562. As to the kind of experiment: Potency that causes a half maximal increase in nuclear concentration of pirarubicin. Format: functional, Homo sapiens.
Data set [11] has as its system K562. Put plainly: The efficacy in reverting MDR was evaluated on human erythroleukemia K-562 cell line. Format: functional. The gist of the method:
as §1

The species entered for data set [12] is Cavia porcellus. As to the kind of experiment: Potency expressed as IC50 for the vasorelaxant activity; 'i' means inactive. The class given is functional.
Data set [13] concerns K562. Put plainly: percentage of the dead cells of K-562 cells was determined for the concentration of 1 uM of the compound. The class given is ADME, cell-based. The note with it: human, k562, 1 µM. The gist of the method:
as §2

The subject of data set [14] is K562. Put plainly: The efficacy in reverting MDR was evaluated on erythroleukemia K-562 cell line. Format: functional, Homo sapiens. The gist of the method: as §1
Data set [15] is filed under the species Cavia porcellus. As to the kind of experiment: Potency expressed as EC30 for the negative chronotropic activity; 'i' means Inactive. Format: functional.
For data set [16], the species on record is Cavia porcellus. Put plainly: Decrease in developed tension of the right atrium of guinea pig expressed as the negative chronotropy. Further details: scale not given: the % may be the effect or the level left. Format: functional, Cardiac atrium. The method, boiled down: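 Spontaneously beating isolated guinea pig right atrium. Read-out is the fall in atrial rate at 5 × 10^-5 M (10^-5 M for some compounds), given as percent change from control (n = 7-8).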

The species entered for data set [17] is Cavia porcellus. Put plainly: Potency expressed as IC50 for the vasorelaxant activity. Format: functional.
The species named for data set [18] is Cavia porcellus. Put plainly: Potency expressed as EC30 for the negative chronotropic activity. The class given is functional.

`COc1ccc(C(C#N)(CCCN(C)C23CC4CC(CC(C4)C2)C3)C(C)C)cc1OC.Cl` (centres undefined): in data set [1], a half-maximal effect (EC50) was put at 3990 nM. Further, the Activity in data set [2] is on record as 80%; in data set [5], 65%; in [7], 81%. This molecule displayed an IC50 in data set [3] of 3800 nM. The concentration for an effect of 30% (EC30) in [4] was found to be 910 nM. Further, the Potency entry in data set [6] was “inactive”.
Regarding `C=CCNc1nc(NCC=C)nc(N2CCC(NCCCC(C#N)(c3ccc(OC)c(OC)c3)C(C)C)CC2)n1.Cl` (centres undefined), the 50% effective concentration (EC50) entry in data set [8] is on record as “Not Active”. The Activity was determined as 39% in data set [2], 62% in data set [5] and 87% in data set [7]. The same molecule showed an IC50 in data set [3] of 3450 nM. The EC30 in [4] came to 1750 nM. Also, the Dead cells in data set [9] was found to be 0%. Also, in [10], the Potency stood at 1600 nM. The molecule also registered an Alpha max in [11] of 0.9.
Consider `COc1ccc(C(C#N)(CC#CCN(C)CC23CC4CC(CC(C4)C2)C3)C(C)C)cc1OC.Cl` (centres undefined), for which the concentration giving a half-maximal response (EC50) in [1] came out at 1160 nM. For the same molecule, the Activity came to 77% in [2], 65% in data set [5] and 92% in data set [7]. The molecule also had an IC50 in data set [3] of 3420 nM. In data set [4], this molecule displayed an EC30 of 240 nM. Further, in data set [9], the Dead cells is 0%. The molecule further returned a Potency in [10] of 1300 nM. For the same molecule, the Alpha max in [11] was determined as 0.8.
For `COc1ccc(C(C#N)(CCCNC2c3ccccc3-c3ccccc32)C(C)C)cc1OC.Cl` (centres undefined), in [8], the half-maximal effective concentration (EC50) entry is reported as “Not Active”. Also, the Activity in data set [2] was determined as 33%; in data set [5] it was 46%; in [7], 74%. The molecule further registered an EC30 in data set [4] of 650 nM. Moreover, in data set [12], the IC50 entry is listed as “Inactive”. The molecule also displayed a Dead cells in [9] of 0%. The same molecule yielded a Potency in data set [10] of 250 nM. In addition, the Alpha max in data set [11] is 0.8.
With `Cl.N#CC(CCCNCc1c2ccccc2cc2ccccc12)(c1ccccc1)c1ccccc1`, the EC50 result in [8] is “Not Active”. For the same molecule, the values for the Activity in data set [2], in [5] and in data set [7] were 48%, 6% and 67%, respectively. Moreover, the EC30 in data set [4] worked out at 660 nM. For the same molecule, the IC50 result in [12] is reported as “Inactive”. The molecule also showed a Dead cells in [13] of 20%. The molecule also yielded a Potency in data set [10] of 500 nM. The Alpha max in data set [14] came out at 0.7.
As to `COc1ccc(C(C#N)(CC#CCNCC(c2ccccc2)c2ccccc2)C(C)C)cc1OC.Cl` (centres undefined), the EC50 in data set [1] was found to be 1060 nM. The figures for the Activity in data set [2], in data set [5] and in data set [7] were 61%, 54% and 67%, respectively. In data set [3], this molecule gave an IC50 of 4120 nM. Moreover, the concentration for an effect of 30% (EC30) in [4] amounted to 830 nM. The same molecule came in with a Dead cells in data set [9] of 20%. In [10], the Potency came out at 100 nM. Besides, the Alpha max in [11] is on record as 0.7.
In turn, `COc1ccc(C(C#N)(CC#CCNCc2cc3ccccc3c3ccccc23)C(C)C)cc1OC.Cl` (centres undefined) came in with a concentration for a half-maximal effect (EC50) in data set [1] of 1290 nM. The values for the Activity in [2], in data set [5] and in data set [7] were 88%, 10% and 31%, respectively. Further, in data set [15], the EC30 entry is “inactive”. The IC50 entry in [12] is “Inactive”. In [13], this molecule gave a Dead cells of 20%. The molecule also came in with a Potency in data set [10] of 500 nM. For the same molecule, the Alpha max in data set [14] is 0.5.
As to `CN(CCCC(C#N)(c1ccccc1)c1ccccc1)Cc1c2ccccc2cc2ccccc12.Cl`, it took 890 nM to reach a half-maximal effect in data set [1] (EC50). In addition, the Activity in data set [2] is 70%; in data set [5] it was 10%; in data set [7], 22%. In [15], the EC30 result was “inactive”. In addition, the IC50 entry in data set [12] is on record as “Inactive”. In data set [13], this molecule gave a Dead cells of 0%. This molecule yielded a Potency in data set [10] of 2100 nM. For the same molecule, the Alpha max in data set [14] is reported as 0.8.
Take `COc1ccc(C(C#N)(CCCN(C)C2c3ccccc3-c3ccccc32)C(C)C)cc1OC.Cl` (centres undefined): in [8], the half-maximal effective concentration (EC50) entry is reported as “Not Active”. Further, the Activity in [2] is given as 36%; in data set [5], 15%; in data set [7], 26%. The EC30 result in data set [15] was “inactive”. For the same molecule, the IC50 result in data set [12] is on record as “Inactive”. Besides, in data set [9], the Dead cells is 0%. In addition, in [10], the Potency came to 1000 nM. In [11], the Alpha max is given as 0.8.
On to `COc1ccc(C(C#N)(CCCN(C)Cc2c3ccccc3cc3ccccc23)C(C)C)cc1OC.Cl` (centres undefined), for which, in [1], the concentration giving a half-maximal response (EC50) worked out at 650 nM. For the same molecule, the Activity in data set [2] worked out at 85%; in data set [16], 19%; in [5] it was 9%. Also, the EC30 entry in data set [15] is “inactive”. Also, in data set [12], the IC50 result is given as “Inactive”. In addition, in data set [9], the Dead cells turned out to be 3%. The molecule further yielded a Potency in data set [10] of 2500 nM. Moreover, the Alpha max in data set [11] amounted to 0.5.
In turn, `Cl.N#CC(CCCNC(c1ccccc1)c1ccccc1)(c1ccccc1)c1ccccc1` came in with an EC50 in data set [1] of 380 nM. In addition, the Activity in [2] is 94%; in data set [5] it was 15%; in data set [7], 28%. In addition, the EC30 entry in data set [15] is “inactive”. For the same molecule, the 50% inhibitory concentration (IC50) result in [12] is recorded as “Inactive”. This molecule yielded a Dead cells in [13] of 2%. Further, in data set [10], the Potency was 2000 nM. This molecule had an Alpha max in data set [14] of 0.5.
In the case of `COc1ccc(C(C#N)(CCCNC23CC4CC(CC(C4)C2)C3)C(C)C)cc1OC.Cl` (centres undefined), the EC50 result in data set [8] is on record as “Not Active”. In addition, the figures for the Activity in [2], in [5] and in [7] were 45%, 81% and 80%, respectively. In data set [17], this molecule showed a 50% inhibitory concentration (IC50) of 7150 nM. Besides, the EC30 in [18] was 1700 nM. The Dead cells in data set [9] amounted to 0%. The Potency in data set [10] was found to be 2000 nM. In [11], this molecule came in with an Alpha max of 0.7.
On to `Cl.N#CC(CCCNC12CC3CC(CC(C3)C1)C2)(c1ccccc1)c1ccccc1`, for which the EC50 in data set [1] was 1030 nM. Moreover, the Activity in [2] came to 80%; in [5], 55%; in [7], 69%. Half-maximal inhibition in data set [3] (IC50) was put at 3490 nM. This molecule also gave a concentration for an effect of 30% (EC30) in data set [4] of 1260 nM. Further, the Dead cells in data set [9] is given as 0%. The molecule also returned a Potency in data set [10] of 500 nM. The same molecule had an Alpha max in [11] of 0.8.
`COc1ccc(C(C#N)(CC#CCNCc2c3ccccc3cc3ccccc23)C(C)C)cc1OC.Cl` (centres undefined) registered an EC50 in data set [1] of 1040 nM. Moreover, the Activity in [2] turned out to be 74%; in data set [5] it was 12%; in data set [7], 34%. Further, the EC30 entry in [15] is “inactive”. Moreover, the half-maximal inhibitory concentration (IC50) entry in data set [12] is on record as “Inactive”. Moreover, the Dead cells in data set [13] came to 15%. Also, in data set [10], the Potency was 2000 nM. Moreover, the Alpha max in [14] is reported as 0.7.

The EC50 is the midpoint of the concentration-response curve. For orientation: IC50 means the midpoint of a concentration-inhibition curve. In general, EC30 refers to the concentration needed for an effect of 30%.
